Experiments:
P388 [1] = experiment: Antitumor activity against mouse P388 cells allografted in mouse assessed as increase in life span at 9 mg/kg/day, ip after 1 day; assay type: functional; conditions: 24 h, route intraperitoneal
Outline: (§1)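 P388 ascites implanted ip in mice, 10 animals per group. Sulfate salts given ip either daily on days 1-9 or as a single dose on day 1. Median life span was calculated using all deaths and survivors. Percent increase in life span was taken over untreated controls. The highest nontoxic dose was noted.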

B16 [2] = experiment: Antitumor activity against mouse B16 cells allografted in B6D2F1 mouse assessed as increase in life span at 1.8 mg/kg/day, ip administered on day 1, 5 and 9 measured for 56 days relative to untreated control; assay type: functional; conditions: route intraperitoneal
Outline: (§2)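 Male B6D2F1 mice implanted ip on day 0 with 0.25 mL of a 20% (w/v) B16 melanoma brei. Alkaloid sulfate salts given ip on days 1, 5, 9 or on days 5, 9, 13, groups of 10, against 30 untreated controls. Read-outs: median survival time with range of individual deaths, and percent increase in life span, with survivors counted on day 56.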

B16 [3] = experiment: Antitumor activity against mouse B16 cells allografted in B6D2F1 mouse assessed as increase in life span at 1.08 mg/kg/day, ip administered on day 1, 5 and 9 measured for 56 days relative to untreated control; assay type: functional; conditions: route intraperitoneal; outline: as §2
B16 [4] = experiment: Antitumor activity against mouse B16 cells allografted in B6D2F1 mouse assessed as increase in life span at 0.648 mg/kg/day, ip administered on day 1, 5 and 9 measured for 56 days relative to untreated control; assay type: functional; conditions: route intraperitoneal; outline: as §2
B16 [5] = experiment: Antitumor activity against mouse B16 cells allografted in B6D2F1 mouse assessed as mean survival time at 0.648 mg/kg/day, ip administered on day 5, 9 and 13 (reference value: 20.0 days); assay type: functional; conditions: route intraperitoneal; outline: as §2
B16 [6] = experiment: Antitumor activity against mouse B16 cells allografted in B6D2F1 mouse assessed as increase in life span at 3 mg/kg/day, ip administered on day 5, 9 and 13 measured for 56 days relative to untreated control; assay type: functional; conditions: route intraperitoneal; outline: as §2
B16 [7] = experiment: Antitumor activity against mouse B16 cells allografted in B6D2F1 mouse assessed as increase in life span at 1.8 mg/kg/day, ip administered on day 5, 9 and 13 measured for 56 days relative to untreated control; assay type: functional; conditions: route intraperitoneal; outline: as §2
B16 [8] = experiment: Antitumor activity against mouse B16 cells allografted in B6D2F1 mouse assessed as increase in life span at 1.08 mg/kg/day, ip administered on day 5, 9 and 13 measured for 56 days relative to untreated control; assay type: functional; conditions: route intraperitoneal; outline: as §2
B16 [9] = experiment: Antitumor activity against mouse B16 cells allografted in B6D2F1 mouse assessed as increase in life span at 0.648 mg/kg/day, ip administered on day 5, 9 and 13 measured for 56 days relative to untreated control; assay type: functional; conditions: route intraperitoneal; outline: as §2
B16 [10] = experiment: Antitumor activity against mouse B16 cells allografted in B6D2F1 mouse assessed as increase in life span at 0.389 mg/kg/day, ip administered on day 5, 9 and 13 measured for 56 days relative to untreated control; assay type: functional; conditions: route intraperitoneal; outline: as §2
[11] = Acute toxicity in ip dosed mouse; assay type: organism-based; conditions: in vivo
[12] = Antitumor activity against mouse P1534(J) cells allografted in mouse assessed as tumor growth inhibition at 0.25 mg/kg/day, ip administered from day 1 to day 9 relative to unreated control; assay type: functional; conditions: P1534J, route intraperitoneal, read-out: TGI
Outline: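 P1534(J) leukemia implanted subcutaneously in mice; sulfate salts given ip on days 1-9. Read-out is percent inhibition of tumor growth versus untreated controls.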

[13] = Toxicity in ip dosed mouse allografted with mouse P1534(J) cells administered from day 1 to day 9; assay type: organism-based; conditions: in vivo, read-out: MNTD
Outline: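 P1534(J) leukemia implanted subcutaneously in mice. Sulfate salts given ip daily on days 1-9. Read-out was percent inhibition of tumor growth relative to untreated controls. The highest nontoxic dose was recorded.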

P388 [14] = experiment: Antitumor activity against mouse P388 cells allografted in mouse assessed as increase in life span at 0.6 mg/kg/day, ip administered from day 1 to day 9 relative to untreated control; assay type: functional; conditions: route intraperitoneal; outline: as §1
P388 [15] = experiment: Antitumor activity against mouse P388 cells allografted in mouse assessed as increase in life span at 0.4 mg/kg/day, ip administered from day 1 to day 9 relative to untreated control; assay type: functional; conditions: route intraperitoneal; outline: as §1
P388 [16] = experiment: Antitumor activity against mouse P388 cells allografted in mouse assessed as increase in life span at 0.27 mg/kg/day, ip administered from day 1 to day 9 relative to untreated control; assay type: functional; conditions: route intraperitoneal; outline: as §1
B16 [17] = experiment: Antitumor activity against mouse B16 cells allografted in C57Bl/6 mouse assessed as mean survival time at 0.9 mg/kg/day, ip administered on day 1, 5 and 9 (reference value: 24.6 days); assay type: functional; conditions: route intraperitoneal
Gallus gallus = experiment: Neurotoxicity in iv dosed chicken assessed as neuromuscular disturbance by measuring loss of balance; assay type: organism-based; conditions: in vivo
Rhesus monkey = experiment: Neurotoxicity in iv dosed monkey assessed as peripheral neuropathy; assay type: toxicity, organism-based, Macaca mulatta; conditions: in vivo
[18] = test system: Friend murine leukemia virus; experiment: Antimicrobial activity against Friend leukemia virus infected in mouse assessed as inhibition of spleen enlargement at 0.25 mg/kg/day, iv for 10 days relative to untreated control; assay type: functional; conditions: 240 h
Outline: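 DBA/2 mice bearing Friend leukemia virus were dosed iv for 10 days. Spleen enlargement was compared with untreated controls.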

In the case of `CC[C@]1(O)C[C@@H]2CN(CCc3c([nH]c4ccccc34)[C@@](C(=O)OC)(c3cc4c(cc3OC)N(C)[C@H]3[C@@](O)(C(N)=O)[C@H](O)[C@]5(CC)C=CCN6CC[C@]43[C@@H]65)C2)C1.O=S(=O)(O)O` [VINDESINE SULFATE], the ILS at 9 mg/kg/day (P388 [1]) is reported as 190%, the ILS at 1.8 mg/kg/day (B16 [2]) is reported as 142% and the ILS at 1.08 mg/kg/day (B16 [3]) is reported as 110%. It also gave an ILS at 0.648 mg/kg/day (B16 [4]) of 75%, an MST (B16 [5]) of 27 days and an ILS at 3 mg/kg/day (B16 [6]) of 48%. The ILS at 1.8 mg/kg/day (B16 [7]) was 90%, the ILS at 1.08 mg/kg/day (B16 [8]) was 58% and the ILS at 0.648 mg/kg/day (B16 [9]) was 35%. For the same compound, the ILS at 0.389 mg/kg/day (B16 [10]) was 25%, the LD50 [11] was 6.3 mg/kg and the inhibition in vivo at 0.25 mg/kg/day [12] was 100%. It also gave an MTD [13] of 0.25 mg/kg/day, an ILS at 0.6 mg/kg/day (P388 [14]) of 213% and an ILS at 0.4 mg/kg/day (P388 [15]) of 172%. For the same compound, the ILS at 0.27 mg/kg/day (P388 [16]) was 172%, the MST (B16 [17]) was 39.3 days and the Activity (Gallus gallus) was “Non-toxic”. The Activity (Rhesus monkey) was “Non-toxic” and the inhibition in vivo at 0.25 mg/kg/day [18] was 90%.

Source: ChEMBL document CHEMBL3272325, “Structure-activity relationships of dimeric Catharanthus alkaloids. 1. Deacetylvinblastine amide (vindesine) sulfate” (J Med Chem, 1978)
